Assays:
[1] = test system: L5178Y; test: Cytotoxicity against parental mouse L5178Y cells assessed as inhibition of cell growth incubated for 24 hrs by MTT assay; assay type: functional, cell-based
Procedure, shortened: (§1)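 L5178Y parental and human ABCB1 retrovirus-transfected lines were grown in McCoy's 5A with 10% heat-inactivated horse serum, and the MDR line was kept under colchicine 60 ng/mL. Cells were seeded at 1×10^4/well and given 2-fold dilutions from 100 μM maximum, in duplicate, for 24 h. MTT was added for 4 h, then SDS/HCl overnight at 37 °C, with OD read at 550 nm (ref 630 nm). Growth inhibition was computed against cell and medium controls, and IC50 came from curve fitting (mean ± SD).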

[2] = test system: L5178Y; test: (§2) Modulation of P-glycoprotein mediated Rhodamine-123 efflux in multi-drug resistant mouse L5178Y cells tranfected with ABCB1 gene assessed as fluorescence activity ratio at 2 uM preincubated for 10 mins followed by rhodamine-123 addition and measured after 20 mins by flow cytometric analysis (reference value: 1.01); assay type: cell-based; settings: filed as modulator, time 30.0 min
Procedure, shortened: (§3)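 Cells were held in serum-free McCoy's 5A with compound at 2.0 or 20 μM, verapamil 20 μM as positive control and DMSO 2% as solvent control, for 10 min at room temperature. R123 was then added (5.2 μM final) for 20 min at 37 °C, followed by two washes into PBS and flow cytometry (FL-1 mean fluorescence). FAR = (MDR treated/untreated FL-1) divided by (PAR treated/untreated FL-1).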

[3] = test system: L5178Y; test: Cytotoxicity against multi-drug resistant mouse L5178Y cells transfected with ABCB1 gene assessed as inhibition of cell growth incubated for 24 hrs by MTT assay; assay type: functional, cell-based; procedure, shortened: as §1
[4] = test system: L5178Y; test: as §2, with “ratio by measuring fold change” for “ratio”, “relative to verapamil” for “(reference value: 1.01)”; assay type: cell-based; settings: filed as modulator, time 30.0 min; procedure, shortened: as §3
[5] = test system: L5178Y; test: as §2, with “ratio by measuring fold change” for “ratio”, “at 20” for “at 2”, “analysis relative to verapamil” for “analysis (reference value: 1.01)”; assay type: cell-based; settings: filed as modulator, time 30.0 min; procedure, shortened: as §3
[6] = test system: L5178Y; test: Synergistic cytotoxicity against multi-drug resistant mouse L5178Y cells transfected with ABCB1 gene assessed as combination index measured after 48 hrs in the presence of doxorubicin by MTT assay; assay type: functional
Procedure, shortened: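 This was a fixed-ratio checkerboard in L5178Y-MDR cells, with doxorubicin diluted from 14.7 to 0.1 μM against serial dilutions of the modulator. Cells were seeded at 2×10^5/mL, incubated 48 h, and read by MTT. Each curve was fitted linearly to the Chou–Talalay median-effect equation, keeping only fits with r > 0.90. CI at 50% inhibition is given as the mean ± SD of three CI values from different drug ratios.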

SMILES | IC50 [1] [µM] | Ratio [2] | IC50 [3] [µM] | fold change (FC) [4] | fold change (FC) [5] | CI [6]
COc1ccc([C@@H]2C/C(=N\NC(=O)c3ccco3)c3c(O)cc(OC)cc3O2)cc1 | 2.7 | 2.24 | 3.4 |  |  | 
COc1ccc([C@@H]2C/C(=N\NC(=O)Cc3c[nH]c4ccccc34)c3c(O)cc(OC)cc3O2)cc1 | 8.6 | 2.47 | 7.5 |  |  | 
COc1cc(O)c2c(c1)O[C@H](c1ccc(O)cc1)C/C2=N\NC(=O)c1ccco1 | ≥ 11.3 | 1.28 | ≥ 11.3 |  |  | 
COc1cc(O)c2c(c1)O[C@H](c1ccc(O)cc1)C/C2=N\NC(=O)Cc1c[nH]c2ccccc12 | ≥ 11.3 | 1.12 | ≥ 11.3 |  |  | 
COC(=O)C1CCN(CC(O)COc2ccc([C@@H]3CC(=O)c4c(O)cc(OC)cc4O3)cc2)CC1 (stereo partly drawn) | ≥ 11.3 | 8.01 | ≥ 11.3 |  |  | 
COc1ccc([C@@H]2CC(=O)c3c(O)cc(OC)cc3O2)cc1 | ≥ 11.3 | 1.03 | ≥ 11.3 |  |  | 
Cn1cccc1/C=N/N=C1\C[C@@H](c2ccc(O)cc2)Oc2cc(O)cc(O)c21 | ≥ 11.3 | 0.64 | ≥ 11.3 |  |  | 
COc1cc(O)c2c(c1)O[C@H](c1ccc(O)cc1)C/C2=N\N | ≥ 11.3 | 1.26 | ≥ 11.3 |  |  | 
COc1cc(O)c2c(c1)O[C@H](c1ccc(O)cc1)CC2=O [SAKURANETIN] | ≥ 11.3 | 1.06 | ≥ 11.3 |  |  | 
COc1cc(O)c2c(c1)O[C@H](c1ccc(O)cc1)C/C2=N\NC(=O)c1ccc(C(F)(F)F)cc1 | ≥ 11.3 | 0.83 | ≥ 11.3 |  |  | 
COc1cc(O)c2c(c1)O[C@H](c1ccc(OCC(O)CSc3ccccc3)cc1)CC2=O (stereo partly drawn) | ≥ 11.3 | 0.92 | ≥ 11.3 |  |  | 
CN(C)C(=S)N/N=C1\C[C@@H](c2ccc(O)cc2)Oc2cc(O)cc(O)c21 | ≥ 11.3 | 2.17 | ≥ 11.3 |  |  | 
CCN(CC)CC(O)COc1ccc([C@@H]2CC(=O)c3c(O)cc(OC)cc3O2)cc1 (stereo partly drawn) | ≥ 11.3 | 4.06 | ≥ 11.3 |  |  | 
O=C(Cc1c[nH]c2ccccc12)N/N=C1\C[C@@H](c2ccc(O)cc2)Oc2cc(O)cc(O)c21 | ≥ 11.3 | 1 | ≥ 11.3 |  |  | 
COc1ccc([C@@H]2C/C(=N\NC(=O)c3ccc(N)cc3)c3c(O)cc(OC)cc3O2)cc1 | 3.9 | 1.32 | 1.3 |  |  | 
Oc1ccc([C@@H]2C/C(=N\Nc3cnccn3)c3c(O)cc(O)cc3O2)cc1 | ≥ 11.3 | 1.65 | ≥ 11.3 |  |  | 
COc1cc(O)c2c(c1)O[C@H](c1ccc(O)cc1)C/C2=N\Nc1ccc(Br)cn1 | 4.3 | 2.1 | 12.7 |  |  | 
O=C(N/N=C1\C[C@@H](c2ccc(O)cc2)Oc2cc(O)cc(O)c21)c1cccs1 (stereo in doubt) | ≥ 11.3 | 0.92 | ≥ 11.3 |  |  | 
COc1cc(O)c2c(c1)O[C@H](c1ccc(O)cc1)C/C2=N\NC(=O)c1cccs1 | 9.4 | 1.39 | 12 |  |  | 
COc1cc(O)c2c(c1)O[C@H](c1ccc(O)cc1)C/C2=N\Nc1ccccc1 | ≥ 11.3 | 1.16 | ≥ 11.3 |  |  | 

SMILES | IC50 [1] [µM] | Ratio [2] | IC50 [3] [µM] | fold change (FC) [4] | fold change (FC) [5] | CI [6]
COc1cc(O)c2c(c1)O[C@H](c1ccc(OCC(O)CCl)cc1)CC2=O (stereo partly drawn) | ≥ 11.3 | 1.33 | ≥ 11.3 |  |  | 
COc1cc(O)c2c(c1)O[C@H](c1ccc(OCC(O)CNC3CCN(Cc4ccccc4)CC3)cc1)CC2=O (stereo partly drawn) | ≥ 11.3 | 18.7 | ≥ 11.3 | 2 | 6 | 0.108
COc1ccc([C@@H]2C/C(=N\N)c3c(O)cc(OC)cc3O2)cc1 | ≥ 11.3 | 0.85 | ≥ 11.3 |  |  | 
Oc1ccc([C@@H]2C/C(=N\Nc3ccccc3)c3c(O)cc(O)cc3O2)cc1 | ≥ 11.3 | 1.16 | ≥ 11.3 |  |  | 
COc1cccc(/C=N/N=C2\C[C@@H](c3ccc(O)cc3)Oc3cc(OC)cc(O)c32)c1 | ≥ 11.3 | 0.78 | ≥ 11.3 |  |  | 
COc1cc(O)c2c(c1)O[C@H](c1ccc(O)cc1)C/C2=N\NC(=O)OCc1ccccc1 | ≥ 11.3 | 4.14 | ≥ 11.3 |  | 7 | 0.638
COc1cc(O)c2c(c1)O[C@H](c1ccc(O)cc1)C/C2=N\NC(=O)c1ccc(N)cc1 | ≥ 11.3 | 0.96 | ≥ 11.3 |  |  | 
Oc1ccc([C@@H]2C/C(=N\Nc3ccc(Br)cn3)c3c(O)cc(O)cc3O2)cc1 | ≥ 11.3 | 1.08 | ≥ 11.3 |  |  | 
COc1ccc([C@@H]2C/C(=N\Nc3ccc(Br)cn3)c3c(O)cc(OC)cc3O2)cc1 | 8 | 10.7 | 10.7 |  |  | 
O=C(N/N=C1\C[C@@H](c2ccc(O)cc2)Oc2cc(O)cc(O)c21)OCc1ccccc1 | ≥ 11.3 | 0.76 | ≥ 11.3 |  |  | 
Oc1ccc([C@@H]2C/C(=N\N=C\c3c[nH]c4ccccc34)c3c(O)cc(O)cc3O2)cc1 | ≥ 11.3 | 0.95 | ≥ 11.3 |  |  | 
COc1cc(O)c2c(c1)O[C@H](c1ccc(OCC(O)Cc3c[nH]c4ccccc34)cc1)CC2=O (stereo partly drawn) | ≥ 11.3 | 0.86 | ≥ 11.3 |  |  | 
COc1cc(O)c2c(c1)O[C@H](c1ccc(OCC(O)CN3CCCCC3)cc1)CC2=O (stereo partly drawn) | 9.3 | 3.08 | 17.4 |  |  | 
N/N=C1\C[C@@H](c2ccc(O)cc2)Oc2cc(O)cc(O)c21 | ≥ 11.3 | 0.72 | ≥ 11.3 |  |  | 
COc1ccc([C@@H]2C/C(=N\NC(=O)OCc3ccccc3)c3c(O)cc(OC)cc3O2)cc1 | > 100 | 0.94 | 7.2 |  |  | 0.445
O=C1C[C@@H](c2ccc(O)cc2)Oc2cc(O)cc(O)c21 [NARINGENIN] | ≥ 11.3 | 0.72 | ≥ 11.3 |  |  | 
COc1cc(O)c2c(c1)O[C@H](c1ccc(OCC3CO3)cc1)CC2=O (stereo partly drawn) | ≥ 11.3 | 1.17 | ≥ 11.3 |  |  | 
O=C(N/N=C1\C[C@@H](c2ccc(O)cc2)Oc2cc(O)cc(O)c21)c1ccco1 (stereo in doubt) | ≥ 11.3 | 0.86 | ≥ 11.3 |  |  | 
COc1ccc([C@@H]2C/C(=N\Nc3ccccc3)c3c(O)cc(OC)cc3O2)cc1 | ≥ 11.3 | 1.8 | ≥ 11.3 |  |  | 
